According to ChEMBL document CHEMBL4261485, “Towards the rational design of novel drugs based on solubility, partitioning/distribution, biomimetic permeability and biological activity exemplified by 1,2,4-thiadiazole derivatives” (Medchemcomm, 2017):
Converted amounts (≈) assume the structure as drawn.

How the values were obtained:
[1] = species: Rattus norvegicus; test: Modulation of glutamate receptor in synaptosomes of rat brain cortex assessed as change in glutamate-induced 45Ca2+ uptake (K43/21) after 5 mins by liquid scintillation counting method; format: subcellular; parameters: concentration or dose not given beside the values
In short: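 Cortical synaptosomes (P2 fraction) from 9–10-day-old rats suspended in HEPES buffer pH 7.4 (NaCl, KCl, glucose; protein 1.5–2 mg mL−1), final Ca2+ 1.25 mM. 45Ca2+ uptake stimulated with 200 μM glutamate, 5 min at […]; stopped by GF/B filtration and three cold-buffer washes; beta counting. Uptake = stimulated minus unstimulated label, % of control; triplicate.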

[2] = Thermodynamic solubility of compound in buffer at 298 +/- 0.1 K after 24 hrs by shake flask method; format: physicochemical; conditions: read-out: Therm_solubility
In short: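 Shake flask at 298 K (±0.1 K). Phosphate buffer pH 7.4 (I = 0.15 mol L−1) was stirred with solid for 24 h, an equilibration time chosen from kinetic plateau experiments. Aliquot was centrifuged 5 min at 298 K, then isothermally filtered (0.45 μm) and diluted. Concentration was read by UV spectrophotometry (200–400 nm). Value is the mean of at least three replicates.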

[3] = 1-hexane/buffer partition co-efficient of compound in neutral form at pH 7.4 at 298 K after 24 hrs by shake flask method; format: physicochemical; conditions: pH 7.4, 24 h
[4] = 1-octanol/buffer partition co-efficient of compound in neutral form at pH 7.4 at 298 K after 24 hrs by shake flask method; format: physicochemical; conditions: pH 7.4, 24 h
[5] = 1-octanol/buffer distribution co-efficient, log D of compound at pH 7.4 at 298 K after 24 hrs by shake flask method; format: physicochemical
In short: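 Shake flask. Buffer (pH 7.4) and 1-octanol were pre-saturated by vigorous mixing for 24 h at 298 K (±0.1 K) and then allowed to separate. Compound was dissolved in the buffer-saturated octanol as stock, then mixed with the octanol-saturated buffer for 24 h at 298 K. Both phases were quantified by UV spectrophotometry against calibration curves. D = Coct/Cbuf.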

[6] = Permeability of compound at 5 mM using lipid layer at pH 7.4 at 298 K by spectrophotometric method; format: ADME; conditions: not told
[7] = Permeability of compound at 5 mM using support layer at pH 7.4 at 298 K by spectrophotometric method; format: ADME; conditions: not told
In short: (§1)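 Franz diffusion cell at 298 K (±0.1 K). The donor (lower) chamber held 8 ml of drug solution, approximately 5 mM, in phosphate buffer saline (74 mM phosphate, pH 7.3–7.4, 280–290 mOsm with NaCl). The acceptor chamber held 1.5 ml buffer. Barrier was Permeapad or the support layer alone, without phospholipids. Cumulative permeated moles per barrier area were plotted against time in seconds. Replicates were at least triplicate, and Papp is the mean of the replicates.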

[8] = Apparent permeability of compound at 5 mM using permeapad barrier at pH 7.4 at 298 K by spectrophotometric method; format: ADME; conditions: not told; in short: as §1
[9] = 1-hexane/buffer distribution co-efficient, log D of compound at pH 7.4 at 298 K after 24 hrs by shake flask method; format: physicochemical; conditions: pH 7.4, 24 h

Work on `Cc1ccc(Nc2nc(CC(C)O)ns2)cc1` (configuration not stated) yielded an Activity [1] of 85%, a solubility thermodynamic at 24 h [2] of 2.19 mM (≈ 546 µg/mL) and a K [3] of 0.31. For the same molecule, the K [4] was 445 and the logD at 24 h [5] was 2.65.
Work on `CC(O)Cc1nsc(Nc2ccc(Cl)c(Cl)c2)n1` (configuration not stated) yielded an Activity [1] of 51%, a K [3] of 0.17 and a K [4] of 610. The logD at 24 h [5] was 2.79.
In the case of `CC(Cc1nsc(Nc2ccc(F)c(Cl)c2)n1)NC1CC(C)(C)NC(C)(C)C1` (configuration not stated), the Activity [1] is reported as 189%, the solubility thermodynamic at 24 h [2] is reported as 9.24 mM (≈ 3940 µg/mL) and the Papp at 5000 µM [6] is reported as 30.9 ×10⁻⁶ cm/s. It also gave a Papp at 5000 µM [7] of 25.4 ×10⁻⁶ cm/s, a Papp at 5000 µM [8] of 13.9 ×10⁻⁶ cm/s and a K [3] of 42. It also gave a K [4] of 3.25 ×10⁴ No_unit and a logD at 24 h [5] of 0.699.
Molecule `COc1ccc(Nc2nc(CC(C)O)ns2)cc1` (configuration not stated) has an Activity [1] of 108%, a solubility thermodynamic at 24 h [2] of 3.04 mM (≈ 807 µg/mL) and a K [3] of 0.58. The K [4] was 205 and the logD at 24 h [5] was 2.31.
For `CSc1cccc(Nc2nc(CC(C)O)ns2)c1` (configuration not stated), the Activity [1] was 86.7%, the K [3] was 0.48 and the K [4] was 94. The logD at 24 h [5] was 1.97.
`CC(Cc1nsc(NC2CC2)n1)NC1CC(C)(C)NC(C)(C)C1` (configuration not stated) gave an Activity [1] of 86%, a solubility thermodynamic at 24 h [2] of 310 mM (≈ 105000 µg/mL) and a Papp at 5000 µM [6] of 6.8 ×10⁻⁶ cm/s. The Papp at 5000 µM [7] was 27.6 ×10⁻⁶ cm/s, the Papp at 5000 µM [8] was 5.4 ×10⁻⁶ cm/s and the K [3] was 655.5. For the same molecule, the K [4] was 3.19 ×10³ No_unit and the logD at 24 h [5] was 0.0828.
Molecule `Cc1ccc(Nc2nc(CC(C)NC3CC(C)(C)NC(C)(C)C3)ns2)cc1` (configuration not stated) has an Activity [1] of 128%, a solubility thermodynamic at 24 h [2] of 8.37 mM (≈ 3240 µg/mL) and a Papp at 5000 µM [6] of 22.8 ×10⁻⁶ cm/s. It also gave a Papp at 5000 µM [7] of 26.3 ×10⁻⁶ cm/s, a Papp at 5000 µM [8] of 12.2 ×10⁻⁶ cm/s and a K [3] of 89.3. It also gave a K [4] of 4.44 ×10⁴ No_unit and a logD at 24 h [5] of 0.82.
With `CC(O)Cc1nsc(Nc2ccc(F)c(Cl)c2)n1` (configuration not stated) the Activity [1] was 75%, the K [3] was 0.16 and the K [4] was 226. It also gave a logD at 24 h [5] of 2.35.
With `CC(Cc1nsc(Nc2ccc(Br)cc2)n1)NC1CC(C)(C)NC(C)(C)C1` (configuration not stated) the Activity [1] was 82%, the solubility thermodynamic at 24 h [2] was 3.49 mM (≈ 1580 µg/mL) and the Papp at 5000 µM [6] was 9.5 ×10⁻⁶ cm/s. It also gave a Papp at 5000 µM [7] of 25.8 ×10⁻⁶ cm/s, a Papp at 5000 µM [8] of 6.5 ×10⁻⁶ cm/s and a K [3] of 85. It also gave a K [4] of 1.36 ×10⁴ No_unit and a logD at 24 h [5] of 0.31.
Work on `Cc1ccc(Nc2nc(CC(C)O)ns2)cc1Cl` (configuration not stated) yielded an Activity [1] of 87%, a solubility thermodynamic at 24 h [2] of 0.483 mM (≈ 137 µg/mL) and a K [3] of 1.68. It also gave a K [4] of 1.038 ×10³ No_unit and a logD at 24 h [5] of 3.02.
With `Cc1ccc(Cl)cc1Nc1nc(CC(C)NC2CC(C)(C)NC(C)(C)C2)ns1` (configuration not stated) the Activity [1] was 177%, the solubility thermodynamic at 24 h [2] was 4.86 mM (≈ 2050 µg/mL) and the Papp at 5000 µM [6] was 26.9 ×10⁻⁶ cm/s. It also gave a Papp at 5000 µM [7] of 30.8 ×10⁻⁶ cm/s, a Papp at 5000 µM [8] of 14.4 ×10⁻⁶ cm/s and a K [3] of 112.8. It also gave a K [4] of 4.56 ×10⁴ No_unit and a logD at 24 h [5] of 0.839.
In the case of `CC(Cc1nsc(Nc2ccc(Cl)cc2)n1)NC1CC(C)(C)NC(C)(C)C1` (configuration not stated), the Activity [1] is reported as 172%, the solubility thermodynamic at 24 h [2] is reported as 3.72 mM (≈ 1520 µg/mL) and the Papp at 5000 µM [6] is reported as 14.1 ×10⁻⁶ cm/s. It also gave a Papp at 5000 µM [7] of 21.9 ×10⁻⁶ cm/s, a Papp at 5000 µM [8] of 8.6 ×10⁻⁶ cm/s and a K [3] of 73. The K [4] was 1.22 ×10⁴ No_unit and the logD at 24 h [5] was 0.262.
In the case of `Cc1cc(Nc2nc(CC(C)NC3CC(C)(C)NC(C)(C)C3)ns2)no1` (configuration not stated), the Activity [1] is reported as 108%, the solubility thermodynamic at 24 h [2] is reported as 14.1 mM (≈ 5340 µg/mL) and the Papp at 5000 µM [6] is reported as 3.7 ×10⁻⁶ cm/s. It also gave a Papp at 5000 µM [7] of 31.7 ×10⁻⁶ cm/s, a Papp at 5000 µM [8] of 3.4 ×10⁻⁶ cm/s and a K [3] of 258.6. The logD at 24 h [5] was -0.426.
Work on `CC(Cc1nsc(Nc2ccc(F)cc2)n1)NC1CC(C)(C)NC(C)(C)C1` (configuration not stated) yielded an Activity [1] of 112%, a solubility thermodynamic at 24 h [2] of 18.2 mM (≈ 7130 µg/mL) and a Papp at 5000 µM [6] of 18.6 ×10⁻⁶ cm/s. It also gave a Papp at 5000 µM [7] of 16.3 ×10⁻⁶ cm/s, a Papp at 5000 µM [8] of 8.7 ×10⁻⁶ cm/s and a K [3] of 158. The K [4] was 5.06 ×10⁴ No_unit and the logD at 24 h [5] was 0.881.
With `CC(Cc1nsc(Nc2ccc(Cl)c(Cl)c2)n1)NC1CC(C)(C)NC(C)(C)C1` (configuration not stated) the Activity [1] was 305%, the solubility thermodynamic at 24 h [2] was 7.45 mM (≈ 3300 µg/mL) and the Papp at 5000 µM [6] was 26.1 ×10⁻⁶ cm/s. It also gave a Papp at 5000 µM [7] of 15.7 ×10⁻⁶ cm/s, a Papp at 5000 µM [8] of 9.8 ×10⁻⁶ cm/s and a K [3] of 72.3. It also gave a logD at 24 h [5] of 1.1.
Work on `Cc1ccc(Cl)cc1Nc1nc(CC(C)O)ns1` (configuration not stated) yielded an Activity [1] of 88%, a solubility thermodynamic at 24 h [2] of 0.445 mM (≈ 126 µg/mL) and a K [3] of 0.56. For the same molecule, the logD at 24 h [5] was 3.02.
`Cc1cc(Nc2nc(CC(C)O)ns2)no1` (configuration not stated) showed an Activity [1] of 109%, a K [3] of 0.18 and a K [4] of 45. It also gave a logD at 24 h [5] of 1.65.
Work on `CSc1cccc(Nc2nc(CC(C)NC3CC(C)(C)NC(C)(C)C3)ns2)c1` (configuration not stated) yielded an Activity [1] of 117%, a solubility thermodynamic at 24 h [2] of 12 mM (≈ 5040 µg/mL) and a Papp at 5000 µM [6] of 18.2 ×10⁻⁶ cm/s. The Papp at 5000 µM [7] was 22.8 ×10⁻⁶ cm/s, the Papp at 5000 µM [8] was 10.1 ×10⁻⁶ cm/s and the K [3] was 92.9. The K [4] was 2.92 ×10⁴ No_unit and the logD at 24 h [5] was 0.643.
For `CC(O)Cc1nsc(Nc2ccc(F)cc2)n1` (configuration not stated), the Activity [1] was 88%, the solubility thermodynamic at 24 h [2] was 3.4 mM (≈ 861 µg/mL) and the K [3] was 0.32. It also gave a K [4] of 316 and a logD at 24 h [5] of 2.5.
`Cc1ccc(Nc2nc(CC(C)NC3CC(C)(C)NC(C)(C)C3)ns2)cc1Cl` (configuration not stated) gave an Activity [1] of 214%, a solubility thermodynamic at 24 h [2] of 5.57 mM (≈ 2350 µg/mL) and a Papp at 5000 µM [6] of 39.5 ×10⁻⁶ cm/s. For the same molecule, the Papp at 5000 µM [7] was 20.6 ×10⁻⁶ cm/s, the Papp at 5000 µM [8] was 13.5 ×10⁻⁶ cm/s and the K [3] was 20.6. For the same molecule, the logD [9] was 0.0031, the K [4] was 7.31 ×10⁴ No_unit and the logD at 24 h [5] was 1.04.
With `CC(O)Cc1nsc(Nc2ccc(Cl)cc2)n1` (configuration not stated) the Activity [1] was 89%, the solubility thermodynamic at 24 h [2] was 0.484 mM (≈ 130 µg/mL) and the K [3] was 0.46. The K [4] was 380 and the logD at 24 h [5] was 2.58.
